Experimental data taken from ChEMBL document CHEMBL4680125, “Synthesis and bioevaluation of 1-phenylimidazole-4-carboxylic acid derivatives as novel xanthine oxidoreductase inhibitors” (Eur J Med Chem, 2020).
Active and inactive are the calls of the source. The calls are words filed in the database; no cut-off is given here.

Key:
[1] = target: Xanthine dehydrogenase/oxidase (Bos taurus, UniProt P80457); assay: Inhibition of bovine xanthine oxidase assessed as reduction in uric acid formation using xanthine as substrate incubated for 3 mins by microplate assay
Xanthine dehydrogenase/oxidase, sequence (P80457 whole entry): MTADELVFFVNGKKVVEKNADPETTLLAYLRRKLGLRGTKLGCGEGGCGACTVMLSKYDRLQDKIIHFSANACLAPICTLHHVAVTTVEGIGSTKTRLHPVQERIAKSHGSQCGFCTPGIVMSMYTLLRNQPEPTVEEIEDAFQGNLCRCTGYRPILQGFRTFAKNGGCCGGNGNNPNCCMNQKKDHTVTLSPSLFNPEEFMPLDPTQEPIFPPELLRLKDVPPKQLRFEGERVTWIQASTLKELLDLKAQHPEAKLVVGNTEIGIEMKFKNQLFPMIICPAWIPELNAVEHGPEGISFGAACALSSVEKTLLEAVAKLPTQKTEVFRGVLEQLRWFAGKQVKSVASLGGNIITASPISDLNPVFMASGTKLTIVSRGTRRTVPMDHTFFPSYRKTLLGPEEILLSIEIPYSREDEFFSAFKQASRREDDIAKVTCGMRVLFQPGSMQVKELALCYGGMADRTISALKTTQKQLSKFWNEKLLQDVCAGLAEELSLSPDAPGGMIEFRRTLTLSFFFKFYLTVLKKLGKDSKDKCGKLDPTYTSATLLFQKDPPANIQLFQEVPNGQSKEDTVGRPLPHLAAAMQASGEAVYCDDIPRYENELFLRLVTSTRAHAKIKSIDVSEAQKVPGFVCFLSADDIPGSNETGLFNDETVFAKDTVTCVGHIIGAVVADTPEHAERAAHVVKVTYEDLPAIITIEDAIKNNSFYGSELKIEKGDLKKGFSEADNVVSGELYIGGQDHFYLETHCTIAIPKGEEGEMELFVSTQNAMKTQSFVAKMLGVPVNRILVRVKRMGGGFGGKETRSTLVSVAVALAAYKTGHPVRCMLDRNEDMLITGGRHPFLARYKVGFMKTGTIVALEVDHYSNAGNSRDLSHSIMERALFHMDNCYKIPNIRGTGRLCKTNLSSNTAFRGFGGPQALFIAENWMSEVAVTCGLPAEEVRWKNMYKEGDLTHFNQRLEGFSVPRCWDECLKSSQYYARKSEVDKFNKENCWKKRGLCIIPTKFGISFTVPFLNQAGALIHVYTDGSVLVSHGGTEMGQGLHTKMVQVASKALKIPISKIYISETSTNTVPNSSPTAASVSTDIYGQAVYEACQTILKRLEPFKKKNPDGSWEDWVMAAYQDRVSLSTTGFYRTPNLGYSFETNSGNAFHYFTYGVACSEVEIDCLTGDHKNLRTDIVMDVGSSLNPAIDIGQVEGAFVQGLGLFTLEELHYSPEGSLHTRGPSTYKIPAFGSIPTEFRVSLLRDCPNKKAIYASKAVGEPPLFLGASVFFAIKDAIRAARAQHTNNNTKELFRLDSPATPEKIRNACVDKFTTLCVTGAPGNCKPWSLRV

[2] = tested on: Mus musculus; assay: Hypouricemic activity in ICR mouse model of xanthine/potassium oxonate-induced long term hyperuricemia assessed as decrease in serum uric acid level at 5 mg/kg, ig qd treated subsequently for 7 days relative to control; assay type: functional, organism-based; details: time 7.0 day
Outline: (§1)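 Long-term model in ICR mice: potassium oxonate 250 mg/kg s.c. plus hypoxanthine 150 mg/kg i.p. at 9:00 AM, once daily for 7 days. Compound dosed intragastrically at 5 mg/kg (0.5% CMC-Na suspension) at 10:00 AM for 7 days. Serum obtained by centrifugation at 4000 r/min for 10 min and stored at −80 °C. Uric acid, creatinine and urea nitrogen measured with diagnostic kits; n = 8.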

[3] = tested on: Mus musculus; assay: Hypouricemic activity in ICR mouse model of xanthine/potassium oxonate-induced acute hyperuricemia assessed as decrease in serum uric acid level at 5 mg/kg, ig relative to control; assay type: functional, organism-based; details: TDE = time-dependent effect
Outline: (§2)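 ICR mice (18–22 g), acclimatized ≥1 week. Acute hyperuricemia induced by potassium oxonate 250 mg/kg s.c. plus hypoxanthine 400 mg/kg i.p., both in saline. Baseline tail blood taken at 1 h, then compound given intragastrically at 5 mg/kg as a suspension in 0.5% CMC-Na; model group received vehicle. […] Mean ± S.D.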

[4] = tested on: Mus musculus; assay: Hypouricemic activity in ICR mouse model of xanthine/potassium oxonate-induced acute hyperuricemia assessed as decrease in serum uric acid level at 5 mg/kg, ig measured after 4 hrs relative to control; assay type: functional, organism-based; outline: as §2
[5] = Toxicity in ICR mouse model of xanthine/potassium oxonate-induced hyperuricemia assessed as creatinine level at 5 mg/kg, ig qd treated subsequently for 7 days relative to control; assay type: organism-based; details: in vivo, po, 168 h, time 7 day; outline: as §1
[6] = Toxicity in ICR mouse model of xanthine/potassium oxonate-induced hyperuricemia assessed as urea nitrogen level at 5 mg/kg, ig qd treated subsequently for 7 days relative to control; assay type: organism-based; details: in vivo, po, 168 h, time 7 day; outline: as §1

Compound	IC50 [1] [nM]	also measured
COc1ccc(-c2ccc(-n3cnc(C(=O)O)c3)cc2C#N)cc1	34.5	
CCC(CC)COc1ccc(-n2cnc(C(=O)O)c2)cc1C#N	29.8	
N#Cc1cc(-n2cnc(C(=O)O)c2)ccc1N1CCCCCCC1	8	Activity [2]: Active; Activity [3]: Tde; Activity [4]: Active; Activity [5]: Toxic; Activity [6]: Toxic
N#Cc1cc(-c2c[nH]c(C(=O)O)n2)ccc1OC1CCCC1	387	
CC(C)Oc1ccc(-n2cnc(C(=O)O)c2)cc1C#N	198	
N#Cc1cc(-n2cnc(C(=O)O)c2)ccc1N1CCCC1	34.1	
CCC(C)Oc1ccc(-n2cnc(C(=O)O)c2)cc1C#N (configuration not stated)	73.9	
N#Cc1cc(-n2cnc(C(=O)O)c2)ccc1OC1CCCC1	63	
COc1cccc(-c2ccc(-n3cnc(C(=O)O)c3)cc2C#N)c1	74.4	
CC(C)COc1ccc(-c2cn(C)c(C(=O)O)n2)cc1C#N	2160	
CC(C)Oc1ccc(-c2c[nH]c(C(=O)O)n2)cc1C#N	750	
CCOc1ccc(-n2cnc(C(=O)O)c2)cc1C#N	226	
CC1CCN(c2ccc(-n3cnc(C(=O)O)c3)cc2C#N)CC1	30.5	
N#Cc1cc(-n2cnc(C(=O)O)c2)ccc1N1CCCCC1	55.6	
CCC(CC)Oc1ccc(-n2cnc(C(=O)O)c2)cc1C#N	40.6	
CC(C)COc1ccc(-c2c[nH]c(C(=O)O)n2)cc1C#N	510	
N#Cc1cc(-n2cnc(C(=O)O)c2)ccc1OC1CCCCC1	47.4	
CC(C)COc1ccc(-n2cnc(C(=O)O)c2)cc1C#N	94.5	
CC(C)(C)COc1ccc(-n2cnc(C(=O)O)c2)cc1C#N	67.9	
CC(C)CN(C)c1ccc(-n2cnc(C(=O)O)c2)cc1C#N	27.1	
CCOc1ccc(-c2c[nH]c(C(=O)O)n2)cc1C#N	948	
CC(C)(C)c1ccc(-c2ccc(-n3cnc(C(=O)O)c3)cc2C#N)cc1	7.2	Activity [2]: Active; Activity [3]: Tde; Activity [4]: Active; Activity [5]: Toxic; Activity [6]: Toxic
